Experimental data: BindingDB's records for doi:10.1021/jm950541c (Georgia Institute of Technology, 1996)
pKi: −log10 of the molar value.

Target: T1, Calpain-2 catalytic subunit (Homo sapiens, UniProt P17655)
T1 sequence (P17655 whole entry): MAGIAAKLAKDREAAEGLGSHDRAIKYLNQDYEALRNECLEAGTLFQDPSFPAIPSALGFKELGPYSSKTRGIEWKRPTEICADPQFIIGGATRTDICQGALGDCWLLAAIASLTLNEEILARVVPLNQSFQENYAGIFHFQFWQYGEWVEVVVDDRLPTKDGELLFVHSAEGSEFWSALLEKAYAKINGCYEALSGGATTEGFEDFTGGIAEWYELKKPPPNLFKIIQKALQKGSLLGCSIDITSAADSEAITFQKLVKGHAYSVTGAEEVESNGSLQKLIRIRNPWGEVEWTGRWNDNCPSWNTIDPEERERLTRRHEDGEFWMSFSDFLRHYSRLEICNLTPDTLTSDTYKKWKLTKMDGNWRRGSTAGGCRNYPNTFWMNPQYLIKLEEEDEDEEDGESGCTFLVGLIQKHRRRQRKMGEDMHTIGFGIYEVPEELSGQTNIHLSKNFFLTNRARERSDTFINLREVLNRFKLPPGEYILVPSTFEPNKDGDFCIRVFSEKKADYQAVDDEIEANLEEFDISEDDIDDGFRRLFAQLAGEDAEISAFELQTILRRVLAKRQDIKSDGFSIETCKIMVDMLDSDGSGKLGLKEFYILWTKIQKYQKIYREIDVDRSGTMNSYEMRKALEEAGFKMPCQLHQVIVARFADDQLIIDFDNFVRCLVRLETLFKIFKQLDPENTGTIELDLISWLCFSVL
Experiment: Compound was evaluated for the inhibition of Cysteine protease Calpain 2
Procedure, shortened: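 Calpain assay in 25 mM Tris, pH 8.0, with 10 mM CaCl₂ and 5% DMSO. Suc-Leu-AMC hydrolysis was read as initial velocity (t = 30-60 s) after a 30 s delay, at room temperature. Five or more inhibitor concentrations (not above 2 × K_obs) were used at two fixed substrate levels. Ki came from Dixon plots (1/v vs I) averaged over triplicates.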

CCC(NC(=O)C(CC(C)C)NC(=O)OCc1ccccc1)C(=O)C(=O)NCc1ccccn1 (configuration not stated) [{3-Methyl-1-[1-(pyridin-2-ylmethyl)-aminooxalyl]-propylcarbamoyl}-butyl)-carbamic acid benzyl ester]
pKi: 7.77

CCC(NC(=O)C(CC(C)C)NC(=O)OCc1ccccc1)C(=O)C(=O)NCc1ccncc1 (configuration not stated) [{3-Methyl-1-[1-(pyridin-4-ylmethyl)-aminooxalyl]-propylcarbamoyl}-butyl)-carbamic acid benzyl ester]
pKi: 6.96
